Reference: article PMC8792322 (European journal of medicinal chemistry, 2021)
Values belong to the compound of their own block, whether it stands above or below them.

How the values were obtained:
[1] = tested on: PI3Kα, PI3Kβ, PI3Kγ, PI3Kδ; details: compared to ZSTK474; cited from earlier work
PI3Kβ = PI3Kβ (Homo sapiens, UniProt P42338); experiment: PI3Kβ lipid kinase inhibition, Adapta TR-FRET assay; type: biochemical; details: in comparison to ZSTK474
PI3Kγ = PI3Kγ (Homo sapiens, UniProt P48736); experiment: PI3Kγ lipid kinase inhibition, Adapta TR-FRET assay; type: biochemical; details: in comparison to ZSTK474
Sequence of PI3Kγ (P48736 whole entry): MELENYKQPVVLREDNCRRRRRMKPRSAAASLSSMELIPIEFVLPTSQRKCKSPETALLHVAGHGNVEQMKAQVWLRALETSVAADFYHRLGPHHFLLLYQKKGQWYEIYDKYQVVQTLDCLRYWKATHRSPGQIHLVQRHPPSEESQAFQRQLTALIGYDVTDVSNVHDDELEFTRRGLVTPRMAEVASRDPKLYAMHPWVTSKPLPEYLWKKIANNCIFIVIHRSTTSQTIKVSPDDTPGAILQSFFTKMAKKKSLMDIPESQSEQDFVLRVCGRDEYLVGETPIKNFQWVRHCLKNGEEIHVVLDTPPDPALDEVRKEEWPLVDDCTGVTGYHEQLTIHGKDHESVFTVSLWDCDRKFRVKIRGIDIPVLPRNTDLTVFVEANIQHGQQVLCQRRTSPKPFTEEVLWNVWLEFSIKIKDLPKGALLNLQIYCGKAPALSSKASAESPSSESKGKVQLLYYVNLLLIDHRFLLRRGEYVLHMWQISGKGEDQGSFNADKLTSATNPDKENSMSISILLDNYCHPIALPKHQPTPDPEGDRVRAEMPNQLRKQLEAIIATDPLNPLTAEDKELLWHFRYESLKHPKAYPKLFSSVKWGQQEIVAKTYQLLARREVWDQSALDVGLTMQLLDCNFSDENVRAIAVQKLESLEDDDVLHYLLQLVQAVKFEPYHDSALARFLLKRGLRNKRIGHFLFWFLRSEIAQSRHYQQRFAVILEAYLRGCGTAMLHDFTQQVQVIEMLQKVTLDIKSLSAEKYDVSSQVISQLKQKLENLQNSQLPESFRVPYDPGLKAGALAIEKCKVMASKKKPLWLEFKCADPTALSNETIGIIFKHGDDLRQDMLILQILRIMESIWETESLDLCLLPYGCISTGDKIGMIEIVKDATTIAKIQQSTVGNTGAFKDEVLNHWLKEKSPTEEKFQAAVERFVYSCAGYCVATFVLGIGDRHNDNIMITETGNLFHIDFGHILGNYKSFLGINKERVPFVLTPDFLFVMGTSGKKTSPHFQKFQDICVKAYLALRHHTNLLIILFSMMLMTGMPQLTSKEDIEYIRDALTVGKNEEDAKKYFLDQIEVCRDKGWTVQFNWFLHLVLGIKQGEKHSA

PI3Kδ = PI3Kδ (Homo sapiens, UniProt O00329); experiment: PI3Kδ lipid kinase inhibition, Adapta TR-FRET assay; type: biochemical; details: in comparison to ZSTK474
Sequence of PI3Kδ (O00329 whole entry, canonical isoform): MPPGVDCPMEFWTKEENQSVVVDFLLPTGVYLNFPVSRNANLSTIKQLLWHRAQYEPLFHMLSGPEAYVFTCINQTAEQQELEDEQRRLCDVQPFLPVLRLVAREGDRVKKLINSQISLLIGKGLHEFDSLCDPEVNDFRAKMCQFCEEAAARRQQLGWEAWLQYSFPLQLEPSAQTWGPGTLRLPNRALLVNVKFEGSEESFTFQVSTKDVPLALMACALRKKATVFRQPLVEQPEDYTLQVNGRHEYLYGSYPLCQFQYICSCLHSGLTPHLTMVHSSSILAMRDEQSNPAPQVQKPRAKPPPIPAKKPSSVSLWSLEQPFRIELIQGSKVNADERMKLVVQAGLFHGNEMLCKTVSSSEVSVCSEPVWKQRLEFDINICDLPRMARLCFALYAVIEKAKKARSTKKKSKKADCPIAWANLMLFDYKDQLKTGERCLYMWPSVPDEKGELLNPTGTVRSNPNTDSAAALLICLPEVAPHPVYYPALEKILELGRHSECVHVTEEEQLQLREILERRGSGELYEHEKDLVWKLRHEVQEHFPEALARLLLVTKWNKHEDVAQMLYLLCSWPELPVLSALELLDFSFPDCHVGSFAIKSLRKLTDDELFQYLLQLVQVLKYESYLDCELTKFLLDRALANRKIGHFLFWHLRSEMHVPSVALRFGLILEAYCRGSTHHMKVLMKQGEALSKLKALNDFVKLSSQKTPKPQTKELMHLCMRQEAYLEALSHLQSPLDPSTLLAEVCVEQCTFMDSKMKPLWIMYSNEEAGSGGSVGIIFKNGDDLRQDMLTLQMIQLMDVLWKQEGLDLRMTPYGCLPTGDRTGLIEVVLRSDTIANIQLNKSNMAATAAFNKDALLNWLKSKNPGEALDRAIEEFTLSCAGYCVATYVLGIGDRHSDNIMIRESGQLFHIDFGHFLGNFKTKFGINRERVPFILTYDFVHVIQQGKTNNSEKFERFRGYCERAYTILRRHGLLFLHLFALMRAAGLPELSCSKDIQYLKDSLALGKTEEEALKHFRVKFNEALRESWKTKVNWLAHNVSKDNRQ
Sequence of PI3Kδ (P27986 whole entry partner, canonical isoform): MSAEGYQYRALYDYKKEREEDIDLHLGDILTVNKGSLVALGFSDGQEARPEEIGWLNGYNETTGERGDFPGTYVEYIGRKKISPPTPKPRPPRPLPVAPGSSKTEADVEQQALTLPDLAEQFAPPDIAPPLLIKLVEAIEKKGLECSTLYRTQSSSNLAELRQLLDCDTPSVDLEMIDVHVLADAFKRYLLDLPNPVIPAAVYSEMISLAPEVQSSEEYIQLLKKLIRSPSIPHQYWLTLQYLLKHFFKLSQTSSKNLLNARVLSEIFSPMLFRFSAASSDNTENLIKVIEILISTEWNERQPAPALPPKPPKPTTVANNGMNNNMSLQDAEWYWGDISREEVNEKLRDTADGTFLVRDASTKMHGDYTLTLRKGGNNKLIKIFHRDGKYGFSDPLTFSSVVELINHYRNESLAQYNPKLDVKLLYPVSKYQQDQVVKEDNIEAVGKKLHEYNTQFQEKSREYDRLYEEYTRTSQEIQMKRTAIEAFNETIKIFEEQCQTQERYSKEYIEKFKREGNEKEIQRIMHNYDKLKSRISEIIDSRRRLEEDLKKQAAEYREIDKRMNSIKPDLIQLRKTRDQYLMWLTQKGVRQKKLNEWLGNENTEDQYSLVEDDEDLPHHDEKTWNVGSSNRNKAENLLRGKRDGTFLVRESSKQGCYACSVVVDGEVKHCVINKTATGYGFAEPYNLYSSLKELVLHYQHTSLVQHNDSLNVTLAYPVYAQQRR

[2] = tested on: PI3Kα, PI3Kβ, PI3Kγ, PI3Kδ; experiment: PI3K isoform inhibition, statements spanning several isoforms; type: biochemical, human; details: compared to 6b
How it was run: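 Purified human PI3Kα, β, γ and δ enzymes tested in a fluorescence-based Adapta TR-FRET lipid kinase assay, run as a contract service. Inhibitor range 0.1 nM – 10 μM. Data are the average of three experiments, each in duplicate, as mean ± SEM.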

[3] = tested on: phosphorylation of AKT (S473); experiment: Western blot quantification of pAKT in tumor-derived cell lines; type: cell-based; details: Homo sapiens, 0.5 h, read-out: inhibition of pAKT phosphorylation
How it was run: (§1)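 A375 and D54 cells (DMEM, 10% FBS) and SET-2 cells (RPMI, 20% FBS) treated 30 min with 10 μM test compound. PDGF 50 ng/ml added for A375 and D54 only. Cells lysed 20 min on ice in RIPA with protease/phosphatase inhibitors, then SDS-PAGE/PVDF blots probed for pAKT S473, pERK1/2 T202/Y204, total AKT and total ERK1/2, with chemiluminescent detection. Background-subtracted phospho densities normalised to total protein, relative to control. Three experiments; mean ± SEM.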

[4] = tested on: phosphorylation of ERK1/2 (T202/Y204); experiment: Western blot quantification of pERK1/2 in tumor-derived cell lines; type: cell-based; details: Homo sapiens, 0.5 h, read-out: inhibition of pERK phosphorylation
How it was run: as §1

[5] = tested on: A375 melanoma, D54 glioblastoma and SET-2 leukemia tumor cell lines; experiment: CellTiter-Fluor cell viability assay; type: cell-based; details: Homo sapiens, 72 h, read-out: anti-proliferative activity IC50
How it was run: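 Human A375, D54 (DMEM or RPMI, 10% FBS) and SET-2 (20% FBS) cells at 37 °C, 5% CO2; 500–1,000 cells/well seeded and left 24 h, then test compound added at 0.1–20 μM final for 72 h. Read by CellTiter-Fluor fluorescence, with a reference PI3K inhibitor as positive control. Three experiments in duplicate wells; IC50 from curve fit, mean ± SEM.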

JAK2V617F MF mouse model = experiment: Therapy study in JAK2V617F myelofibrosis mouse model; type: in vivo; details: 325 mg/kg daily p.o., 4 days
How it was run: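 JAK2V617F fl/− × Mx1-Cre donor bone marrow mixed with WT C57BL/6 marrow (1:9, WT:mutant). Five million cells transplanted into lethally irradiated C57BL/6 females, with polyI:C given twice 2 weeks after transplant. Spleen volume by 7T MRI (2D multi-slice FLASH, TR/TE 600/8 ms, 40 slices of 0.4 mm) at days 0 and 4, summing pixel areas × slice thickness. Spleens weighed after 5 days of treatment. n=5 vehicle, n=4 treated; mean ± s.d.; Welch's t-test.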

[6] = tested on: phosphorylated ERK1/2 and AKT in spleens of JAK2V617F MF mice; experiment: pAKT and pERK1/2 in spleens of treated MF mice; type: in vivo, mouse; details: 325 mg/kg daily p.o., 5 days, vs vehicle
How it was run: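 JAK2V617F myelofibrosis mice received test compound orally for 5 days, and spleens were taken after sacrifice. For blots, tissue was homogenised in RIPA and 30 μg protein (by BCA) run by SDS-PAGE. Blots were probed for pERK1/2 and pAKT with β-actin as loading control, 2 animals per group. Flow cytometry: isolated cells stained intracellularly with APC anti-pERK1/2 (pT202/pY204) and anti-pAKT (pS473); mean fluorescence intensity reported.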

[7] = In vivo tissue levels and metabolic profile by LC-MS/MS; set-up: species or system mouse; details: mice, oral 325 mg/kg, approximately 4 h
How it was run: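 Mice (n=4 per compound) dosed orally at 325 mg/kg; blood, spleen and bone marrow taken about 4 h later. Tissue extracted by shaking or bead homogenisation and spun at 10,000 × g. Analysed by C18 UPLC (0.1% formic acid water/acetonitrile, 0.6 mL/min) with MRM LC-MS/MS. Internal-standard calibration used 1/X weighting over 0.02–160 ng/mL. Synthesized metabolite standards confirmed identities; levels given as ng/g.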

Sequence of PI3Kβ (P42338 whole entry): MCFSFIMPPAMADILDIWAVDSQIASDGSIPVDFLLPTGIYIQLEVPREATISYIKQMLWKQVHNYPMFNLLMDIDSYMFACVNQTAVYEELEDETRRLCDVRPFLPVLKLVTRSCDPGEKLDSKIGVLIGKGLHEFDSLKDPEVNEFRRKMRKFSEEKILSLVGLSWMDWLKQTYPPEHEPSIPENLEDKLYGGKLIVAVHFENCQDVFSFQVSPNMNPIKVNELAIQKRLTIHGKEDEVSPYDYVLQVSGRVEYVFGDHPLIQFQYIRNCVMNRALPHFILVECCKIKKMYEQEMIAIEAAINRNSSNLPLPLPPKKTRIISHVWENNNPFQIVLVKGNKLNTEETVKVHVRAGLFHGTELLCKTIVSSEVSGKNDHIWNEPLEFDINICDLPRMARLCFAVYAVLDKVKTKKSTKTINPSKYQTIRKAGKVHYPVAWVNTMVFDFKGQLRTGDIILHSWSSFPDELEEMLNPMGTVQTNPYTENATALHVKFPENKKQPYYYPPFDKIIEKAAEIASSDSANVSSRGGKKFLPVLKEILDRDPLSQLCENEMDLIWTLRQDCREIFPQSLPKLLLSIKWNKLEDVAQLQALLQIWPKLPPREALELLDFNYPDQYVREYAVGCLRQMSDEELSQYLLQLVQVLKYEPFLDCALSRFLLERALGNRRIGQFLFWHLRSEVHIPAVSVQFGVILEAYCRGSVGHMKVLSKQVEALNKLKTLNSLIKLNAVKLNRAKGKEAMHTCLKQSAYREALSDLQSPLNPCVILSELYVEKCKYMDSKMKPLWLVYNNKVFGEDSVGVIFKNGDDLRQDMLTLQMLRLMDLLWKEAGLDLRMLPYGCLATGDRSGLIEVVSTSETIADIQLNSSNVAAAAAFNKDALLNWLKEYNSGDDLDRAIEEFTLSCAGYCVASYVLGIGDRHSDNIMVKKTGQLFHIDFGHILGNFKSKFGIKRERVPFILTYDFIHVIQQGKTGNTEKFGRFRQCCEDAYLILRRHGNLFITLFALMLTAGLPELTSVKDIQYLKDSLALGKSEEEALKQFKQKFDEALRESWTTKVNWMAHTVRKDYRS
Sequence of PI3Kβ (P27986 whole entry partner): as the sequence (P27986 whole entry partner, canonical isoform) above

SMILES: FC(F)c1nc2ccccc2n1-c1nc(N2CCNCC2)nc(N2CCOCC2)n1 [Compound 2a]
fold reduction in PI3Kα and PI3Kδ inhibition [1]: 36 fold
fold reduction in PI3Kβ and PI3Kγ inhibition [1]: > 70 fold

SMILES: OCCN(CCO)c1nc(N2CCOCC2)nc(-n2c(C(F)F)nc3ccccc32)n1 [Compound 6b, 2,2’-((4-(2-(difluoromethyl)-1H-benzo[d]imidazol-1-yl)-6-morpholino-1,3,5-triazin-2-yl)azanediyl)bis(ethan-1-ol)]
fold decrease in PI3Kβ inhibition (PI3Kβ): 5 fold
fold decrease in PI3Kδ inhibition (PI3Kδ): 2.5 fold

SMILES: COCCN(CCO)c1nc(N2CCOCC2)nc(-n2c(C(F)F)nc3ccccc32)n1 [Compound 6d, 2-((4-(2-(difluoromethyl)-1H-benzo[d]imidazol-1-yl)-6-morpholino-1,3,5-triazin-2-yl)(2-methoxyethyl)amino)ethan-1-ol]
fold lower potency towards PI3Kβ and PI3Kγ [2]: 2 fold

SMILES: O=C(NOCCOCCOCCOCCN(CCO)c1nc(N2CCOCC2)nc(-n2c(C(F)F)nc3ccccc32)n1)c1ccc(F)c(F)c1Nc1ccc(I)cc1F [Compound 6s, N-((3-(4-(2-(difluoromethyl)-1H-benzo[d]imidazol-1-yl)-6-morpholino-1,3,5-triazin-2-yl)-1-hydroxy-6,9,12-trioxa-3-azatetradecan-14-yl)oxy)-3,4-difluoro-2-((2-fluoro-4-iodophenyl)amino)benzamide]
inhibition at 10 µM [3]: 55 to 71%
inhibition at 10 µM [4]: 87 to 96%
IC50 [5]: 7 to 9.9 µM
spleen volume by MRI compared with vehicle (JAK2V617F MF mouse model): significantly reduced
phosphorylated ERK1/2 and AKT levels in spleen [6]: significantly reduced
in vivo metabolites identified [7]: MV5–46 (6o), which is then further metabolized to MV5–32 (6b) and MV4–187 (6a)

More lines, main results first:

fold decrease in PI3Kβ inhibition (PI3Kβ): 5 fold
fold lowered potency towards PI3Kγ (PI3Kγ): 2.5 fold
fold decrease in PI3Kδ inhibition (PI3Kδ): 2.5 fold
SMILES: OCCNc1nc(N2CCOCC2)nc(-n2c(C(F)F)nc3ccccc32)n1 [Compound 6a, 2-((4-(2-(difluoromethyl)-1H-benzo[d]imidazol-1-yl)-6-morpholino-1,3,5-triazin-2-yl)amino)ethan-1-ol]

fold decrease in PI3Kβ inhibition (PI3Kβ): 14 fold
SMILES: COCCNc1nc(N2CCOCC2)nc(-n2c(C(F)F)nc3ccccc32)n1 [Compound 6c, 4-(2-(difluoromethyl)-1H-benzo[d]imidazol-1-yl)-N-(2-methoxyethyl)-6-morpholino-1,3,5-triazin-2-amine]

IC50 [5]: 10.7 to 17.3 µM
in vivo metabolites identified [7]: MV-187 (6a) and PD0316684 and MV4–6
SMILES: O=C(NOCCOCCOCCOCCNc1nc(N2CCOCC2)nc(-n2c(C(F)F)nc3ccccc32)n1)c1ccc(F)c(F)c1Nc1ccc(I)cc1F [Compound 6r, N-(2-(2-(2-(2-((4-(2-(difluoromethyl)-1H-benzo[d]imidazol-1-yl)-6-morpholino-1,3,5-triazin-2-yl)amino)ethoxy)ethoxy)ethoxy)ethoxy)-3,4-difluoro-2-((2-fluoro-4-iodophenyl)amino)benzamide]
inhibition at 10 µM [3]: 22 to 29%
inhibition at 10 µM [4]: 66 to 85%
spleen volume by MRI compared with vehicle (JAK2V617F MF mouse model): significantly reduced
phosphorylated ERK1/2 and AKT levels in spleen [6]: significantly reduced
